Laboratory results from ChEMBL document CHEMBL5346889, “Discovery of 4-oxo-N-phenyl-1,4-dihydroquinoline-3-carboxamide derivatives as novel anti-inflammatory agents for the treatment of acute lung injury and sepsis” (Eur J Med Chem, 2023).
Active and inactive are the calls of the source. The calls are words filed in the database; no cut-off is given here.

Key:
J774.A1 [1] = assay: Cytotoxicity against mouse J774.A1 cells assessed as reduction in cell viability at 10 uM incubated for 24 hrs by MTT assay; format: functional, cell-based
Procedure, shortened: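 J774A.1 macrophages exposed to 10 μM for 24 h; MTT at 5 mg/mL added for 4 h; absorbance read at 490 nm; viability expressed as percent of DMSO control.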

J774.A1 [2] = assay: Antiinflammatory activity in LPS-induced mouse J774.A1 cells assessed as inhibition of LPS-induced TNF-alpha release at 10 uM preincubated for 30 mins followed by LPS stimulation for 24 hrs by ELISA method; format: functional; details: time 24.5 hrs
Procedure, shortened: (§1)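 J774A.1 macrophages pretreated 30 min at 10 μM, then challenged with LPS 0.5 μg/mL for 24 h at 37 °C, 5% CO2. Medium IL-6 and TNF-α measured by ELISA, normalized to total lysate protein.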

Mus musculus [3] = assay: Antiinflammatory activity in LPS-induced C57/BL6 mouse acute lung injury model assessed as decrease in IL-6 expression level at 20 mg/kg via oral gavage preincubated for 30 mins followed by LPS stimulation for 6 hrs by RT-qPCR method; format: functional, organism-based; details: time 6.5 hrs
Procedure, shortened: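 Male C57BL/6 mice, six weeks old, n = 8 per group. Dosed 20 mg/kg orally 30 min before intratracheal LPS 5 mg/kg; dexamethasone 20 mg/kg as comparator. Lung tissue collected 6 h after LPS. RNA extracted with TRIzol; IL-6 and TNF-α transcripts by RT-qPCR, normalized to β-actin; n = 5 mice per group, mean ± SEM.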

J774.A1 [4] = assay: Antiinflammatory activity in LPS-induced mouse J774.A1 cells assessed as inhibition of LPS-induced TNF-alpha transcription preincubated for 0.5 hrs followed by LPS stimulation for 6 hrs by RT-qPCR method; format: functional, cell-based; details: dose 5-10 µM, time 6.5 hrs
Procedure, shortened: (§2)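 J774A.1 or THP-1 cells pretreated 0.5 h at 10 or 5 μM, then LPS 0.5 μg/mL for 6 h. TRIzol RNA; IL-6, TNF-α and IL-1β transcripts by RT-qPCR, normalized to β-actin and control; 3 independent experiments, mean ± SEM.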

[5] = Stability of the compound in pH 7.4 phosphate buffer measured upto 30 mins by UV-Vis analysis; format: physicochemical; details: pH 7.4, 0.5 h
Procedure, shortened: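 Dissolved in phosphate buffer pH 7.4; UV-visible absorption (OD) recorded over 30 min.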

J774.A1 [6] = assay: Antiinflammatory activity in LPS-induced mouse J774.A1 cells assessed as inhibition of LPS-induced IL-6 release at 10 uM preincubated for 30 mins followed by LPS stimulation for 24 hrs by ELISA method; format: functional; details: time 24.5 hrs; procedure, shortened: as §1
[7] = Cmax in rat at 10 mg/kg, po; format: ADME, organism-based; parameters: dose 10 mg/kg, route po; details: in vivo
Procedure, shortened: (§3)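 Rats dosed intravenously at 1 mg/kg or orally at 10 mg/kg; plasma pharmacokinetic parameters AUC(0-t), Tmax, T1/2, Cmax and oral bioavailability F derived from the two routes.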

Mus musculus [8] = assay: Protection against LPS-induced C57/BL6 mouse acute lung injury model assessed as reduction in protein concentration in BALF at 20 mg/kg via oral gavage preincubated for 30 mins followed by LPS stimulation for 6 hrs; format: functional, organism-based; details: time 6.5 hrs
Procedure, shortened: (§4)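 Mice dosed 20 mg/kg by gavage (dexamethasone 20 mg/kg comparator), intratracheal LPS 5 mg/kg 30 min later, killed at 6 h. Right upper lobe fixed in paraformaldehyde, H&E; lung wet/dry ratio; BALF protein, total cells and neutrophils counted; n = 5 mice per group, mean ± SEM.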

J774.A1 [9] = assay: Inhibition of NF-kappaB pathway in LPS-induced mouse J774.A1 cells assessed as inhibition of p65 phosphorylation preincubated with compound for 2 hrs followed by LPS-stimulation and measured after 30 mins by Western blot analysis; format: cell-based; details: dose 5-10 µM, time 2.5 hrs
Procedure, shortened: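 J774A.1 cells preincubated with 10 or 5 μM or DMSO for 2 h, then LPS 0.5 μg/mL for 30 min. RIPA lysates run on 12.5% SDS-PAGE, transferred to PVDF, blocked with 5% milk; probed for IκB-α and p-p65, with GAPDH and p65 as loading controls; ECL detection; densitometry.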

[10] = AUC (0 to t) in rat at 10 mg/kg, po; format: ADME, organism-based; parameters: dose 10 mg/kg, route po; details: in vivo; procedure, shortened: as §3
[11] = Half life in rat at 10 mg/kg, po; format: ADME, organism-based; details: in vivo; procedure, shortened: as §3
THP-1 [12] = assay: Antiinflammatory activity in LPS-induced human THP-1 cells assessed as inhibition of LPS-induced IL-6 transcription preincubated for 0.5 hrs followed by LPS stimulation for 6 hrs by RT-qPCR method; format: functional, cell-based; details: dose 5-10 µM, time 6.5 hrs; procedure, shortened: as §2
Mus musculus [13] = assay: Protection against LPS-induced sepsis in C57/BL6 mouse model assessed as reduction of obvious white pulp in spleen at 20 mg/kg, po preincubated with compound followed by LPS stimulation for 1 hr by H and E staining based analysis; format: functional, organism-based
Procedure, shortened: (§5)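 Mice given 20 mg/kg orally, then intraperitoneal LPS 20 mg/kg 1 h later; n = 12 per group. Kidney, liver, heart and spleen weighed; spleen sections H&E-stained for histology.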

Mus musculus [14] = assay: Protection against LPS-induced C57/BL6 mouse acute lung injury model assessed as reduction in number of neutrophils in BALF at 20 mg/kg via oral gavage preincubated for 30 mins followed by LPS stimulation for 6 hrs; format: functional, organism-based; details: time 6.5 hrs; procedure, shortened: as §4
LX-2 = assay: Antiinflammatory activity in LPS-induced human LX2 cells assessed as inhibition of LPS-induced TNF-alpha release preincubated for 30 mins followed by LPS stimulation for 24 hrs by ELISA method; format: functional, cell-based
Procedure, shortened: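 THP-1 or LX-2 cells in DMEM with 10% FBS, 37 °C, 5% CO2. Pretreated 30 min at 10, 5, 2.5 or 1.25 μM, then LPS 0.5 μg/mL for 24 h. IL-6 and TNF-α in medium measured by ELISA, normalized to lysate total protein; mean ± SEM of 3 independent experiments.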

Mus musculus [15] = assay: Protection against LPS-induced sepsis in C57/BL6 mouse model assessed as reduction in periarterial lymphatic sheath thickening at 20 mg/kg, po preincubated with compound followed by LPS stimulation for 1 hr by H and E staining based analysis; format: functional, organism-based; procedure, shortened: as §5
J774.A1 [16] = assay: Inhibition of NF-kappaB pathway in LPS-induced mouse J774.A1 cells assessed as reduction in p65 nuclear translocation preincubated with compound for 2 hrs followed by LPS-stimulation and measured after 30 mins by Western blot analysis; format: cell-based; details: time 2.5 hrs
THP-1 [17] = assay: Antiinflammatory activity in LPS-induced human THP-1 cells assessed as inhibition of LPS-induced IL-1 beta transcription preincubated for 0.5 hrs followed by LPS stimulation for 6 hrs by RT-qPCR method; format: functional, cell-based; details: dose 5-10 µM, time 6.5 hrs; procedure, shortened: as §2
Mus musculus [18] = assay: Antiinflammatory activity in LPS-induced C57/BL6 mouse acute lung injury model assessed as decrease in TNF-alpha level in BALF at 20 mg/kg via oral gavage preincubated for 30 mins followed by LPS stimulation for 6 hrs by ELISA; details: time 6.5 hrs
Mus musculus [19] = assay: Antiinflammatory activity in LPS-induced C57/BL6 mouse acute lung injury model assessed as decrease in IL-6 level in serum at 20 mg/kg via oral gavage preincubated for 30 mins followed by LPS stimulation for 6 hrs by ELISA; details: time 6.5 hrs
THP-1 [20] = assay: Antiinflammatory activity in LPS-induced human THP-1 cells assessed as inhibition of LPS-induced TNF-alpha transcription preincubated for 0.5 hrs followed by LPS stimulation for 6 hrs by RT-qPCR method; format: functional, cell-based; details: dose 5-10 µM, time 6.5 hrs; procedure, shortened: as §2

COc1cc2nccc(Oc3ccc(NC(=O)c4cn(-c5ccccc5)c5ccccc5c4=O)cc3)c2cc1OC
Activity (J774.A1 [1]): inactive
inhibition at 10 µM (J774.A1 [2]): 82.6%
Activity (Mus musculus [3]): Active
inhibition (J774.A1 [4]): Dose-Dependent Effect
Stability [5]: Stable
inhibition at 10 µM (J774.A1 [6]): 75%
Cmax [7]: 1680 ng/mL
Activity (Mus musculus [8]): Active
inhibition (J774.A1 [9]): Dose-Dependent Effect
AUC(0-t) [10]: 22900 ng·h/mL
half-life [11]: 11.8 h
inhibition (THP-1 [12]): Dose-Dependent Effect
Activity (Mus musculus [13]): Active
Activity (Mus musculus [14]): Active
IC50 (LX-2): 2910 nM
Activity (Mus musculus [15]): Active
inhibition (J774.A1 [16]): Active
inhibition (THP-1 [17]): Dose-Dependent Effect
Activity (Mus musculus [18]): Active
Activity (Mus musculus [19]): Active
inhibition (THP-1 [20]): Dose-Dependent Effect
